From PubChem BioAssay
Only a sample is shown.
Apaf-1 act: activators of human Apaf-1 apoptosome, primary screen, biochemical, DEVD-Rh110 fluorescence, uHTS | Apaf-1 apoptosome caspase-3 activation; stronger effect = lower value | hit rate 0.31% among 330,000 | activity change, negative = activation, % at 20 µM | Apoptotic protease-activating factor 1 (Homo sapiens), O14727;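 active = activity change at or below -40% at 20 µM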
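Material: biochemical Apaf-1 apoptosome reconstitution; Medium: 20 mM HEPES buffer, pH 7.5, containing CHAPS and BSA; Reagent: dATP, cytochrome c, and (Z-DEVD)2-Rh110 caspase-3 substrate; Times: 30 min preincubation, 50 min reaction, room temperature; Signal: Rh110 fluorescence, excitation 480 nm, emission 540 nm; Measure: Caspase-3 activity via Apaf-1.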
Rh110 interf act: Rh110 fluorescence interference by putative Apaf-1 activators, confirmation, artefact control for Apaf-1 activator project, biochemical, 20 µM | shares compounds with Apaf-1 act | quenched caspase reaction, Ex480/Em540 | fluorescence interference (activity change), % at 20 µM, hits read low | 980 tested, under 10 active;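 active = mean activity change at or below -40% when tested at 20 µM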
Apaf-1 act conf2: Apaf-1 activators, single-dose retest, confirmation, biochemical, fluorescence, DEVD-Rh110, 20 µM; shares compounds with Apaf-1 act; reconstituted apoptosome caspase-3 activity; stronger effect = lower value; activity change, negative = activation, % at 20 µM; hit rate 5% among 980;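 active = mean activity change at or below -40%, meaning activation of 40% or more, at 20 µM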
Active calls of the source: *; / = no result shown.

SMILES | Apaf-1 act | Rh110 interf act | Apaf-1 act conf2
O=C(O)CCCNc1cc(N2CCN(C(=O)c3ccco3)CC2)c2noc3c2c1C(=O)c1ccccc1-3 | 60 | / | /
Fc1ccc(NC(=S)Nc2cccc3ccccc23)cc1F | 81 | / | /
CCOC(=O)N1CCc2c(sc3c2C(=O)NC(c2ccccc2)N3)C1 (stereo not drawn) | 81 | / | /
COC(=O)C1=C(C)N(Cc2ccccc2)C(=NCc2ccccc2)N[C@H]1c1cccc(F)c1 | 41 | / | /
O=C1CC(N2CCN(C3CCc4ccccc4C3)CC2)C(=O)N1c1ccccc1 (stereo not drawn) | -43* | 13 | 18
N=C1CCC(=N)c2c1c(O)c1ccccc1c2O | 77 | / | /
COc1ccccc1-c1sc2cc3c(cc2c1-c1ccc(OCCN2CCCCC2)cc1)OCO3 | 59 | / | /
Fc1ccc(NC(=S)Nc2cccc3ccccc23)cc1 | 85 | / | /
CCN(C(=S)NC(=O)c1ccco1)c1cccc2ccccc12 | 82 | / | /
Cc1onc(-c2ccccc2Cl)c1C(=O)NCc1ccc2c(c1)cc(C)n2C | 53 | / | /
CC1(C)S[C@@H]2[C@H](NC(=O)[C@H](N)c3ccccc3)C(=O)N2[C@H]1C(=O)O | -2 | / | /
COc1ccc(C(=O)N2CCCCCC2)cc1OC1CCN(C(C)C)CC1 | -68* | -1 | -2
Clc1ccc(OCCSc2nnnn2C2CCCCC2)cc1 | 65 | / | /
Nc1c(Br)cc(Br)cc1CNC1CCC(O)CC1 (stereo not drawn) | 11 | / | /
CCCCNc1c(-c2ccc(OC)c(SC(C)CC)c2)nc2cc(C)ccn12 (stereo not drawn) | 49 | / | /
COc1cc([N+](=O)[O-])c2ncsc2c1 | -59* | -1 | 8
CC(C)[C@H](CN1CCC[C@H]1CN1C(N)=NC[C@H]1C(C)C)N1C[C@@H](Cc2ccccc2)N(CCCC2CCCC2)C1=N | 63 | / | /
CCOc1cc(/C=N/NC(=O)C(=O)NCCCOC(C)C)cc(Br)c1O | -173* | 0 | 12
CCCCCC(=O)Nc1ccc(N2CCN(S(C)(=O)=O)CC2)cc1 | -523* | 6 | 12
CCCCCCCCCCCCCCCCn1cc[n+](C)c1 | 80 | / | /
CCOC(=O)c1nn(-c2ccccc2)c(=O)c2c(N)scc12 | 56 | / | /
Cc1cn([C@H]2C[C@H](N=[N+]=[N-])[C@@H](CO)O2)c(=O)[nH]c1=O | -43* | 6 | -3
COc1ccc(C(=O)/C=C/C(=O)N(CC(=O)NC2CCCCC2)CC2CCCO2)c(O)c1 (stereo not drawn) | 49 | / | /
CCCc1cc(=O)oc2c3c(c4c(c12)OC(C)(C)C=C4)OC(C)C(C)C3O (stereo not drawn) | 53 | / | /
C#CCOCCOCCOCCNc1nc(N2CCN(C(=O)[C@H](CCCCN)n3cc(CN)nn3)CC2)nc(N2CCN(C(=O)[C@H](CCCCN)n3cc(CN)nn3)CC2)n1 | 44 | / | /
SMILES | Apaf-1 act | Rh110 interf act | Apaf-1 act conf2
O=C(Nc1ncccn1)c1cccc(F)c1 | -48* | 1 | 10
COc1ccccc1NC(=O)c1nc[nH]c1C(=O)Nc1ccccc1OC | 95 | / | /
CCN(Cc1ccccc1)C(=O)c1c[nH]c2ccc(S(=O)(=O)N(C)CCC#N)cc2c1=O | -55* | 4 | 5
Oc1c(Br)cc(Br)cc1C=Nc1cccnc1 | 79 | / | /
O=S(=O)(Nc1cccc(-c2nc3cccnc3s2)c1)c1ccc2c(c1)OCCO2 | -104* | 2 | 10
COc1cc2sc3cc(NCC[C@@H]4CCCN4C)ccc3c(=O)c2cc1OC | 55 | / | /
Cc1ccc(OCC(=O)N(Cc2nnc(-c3ccccc3Cl)o2)C2CC2)cc1C | 56 | / | /
COc1ccc(N2CC(C(=O)N/N=C/c3cc([N+](=O)[O-])ccc3O)CC2=O)cc1 (stereo not drawn) | -318* | 7 | 15
Cc1cc2nn(-c3ccc(Cl)cc3)nc2cc1N | 49 | / | /
COc1cccc(CN(C)C(=O)c2cc(S(=O)(=O)N3CCCCCC3)ccc2OC)c1 | 51 | / | /
CCN(Cc1ccccc1)S(=O)(=O)c1ccc(C(=O)N(CCCN(C)C)c2nc3cc(OC)ccc3s2)cc1 | 40 | / | /
O=C1c2ccccc2[C@@H]2C[C@@H](O)[C@H](Nc3cccc4ccccc34)CCN12 | 53 | / | /
